Assay results: ChEMBL document CHEMBL1157882, “Novel 2-[(benzylamino)methyl]pyrrolidine-3,4-diol derivatives as alpha-mannosidase inhibitors and with antitumor activities against hematological and solid malignancies” (Bioorg Med Chem, 2010)
Active and inactive are the calls of the source. No cut-off for these calls is given here.

Columns and labels:
Prunus dulcis = assay: Inhibition of beta-glucosidase from almond at 1 mM at pH 5
Method in brief: (§1)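 Glycosidase panel of commercial enzymes assayed at each enzyme's optimal pH with compound at 1 mM; percentage inhibition of enzyme activity calculated.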

Aspergillus niger = assay: Inhibition of beta-xylosidase from Aspergillus niger at pH 5; design: concentration or dose not given beside the values; settings: concentration not given here
Jurkat = assay: Cytotoxicity against human Jurkat cells after 72 hrs by colorimetric assay; type: functional, cell-based; settings: Homo sapiens, Jurkat, 72 h; read-out: IC50
[1] = Cytotoxicity against human U87 cells after 72 hrs by colorimetric assay; type: functional, cell-based, U-87MG ATCC; settings: Homo sapiens, U-87 MG, 72 h; read-out: IC50
Method in brief: (§2)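 Cells grown in McCoy's medium (adherent lines) or RPMI-1640 (U266), each with 10% FBS, L-glutamine and antibiotics, at 37 °C in 5% CO₂. Compound dissolved as a 100 mM DMSO stock, final DMSO ≤0.4%. Cells were exposed for 72 h across a 10^-2 to 400 µM range. Viability was read by CellTiter 96 Aqueous (2–4 h incubation, absorbance 490 nm). Triplicate wells; IC50 from curve fitting.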

PC-3 = assay: Cytotoxicity against human PC3 cells after 72 hrs by colorimetric assay; type: functional, cell-based; settings: Homo sapiens, PC-3, 72 h; read-out: IC50; method in brief: as §2
MDA-MB-231 = assay: Cytotoxicity against human MDA-MB-231 cells after 72 hrs by colorimetric assay; type: functional, cell-based; settings: Homo sapiens, MDA-MB-231, 72 h; read-out: IC50; method in brief: as §2
SK-BR-3 [2] = assay: Cytotoxicity against human SKBR3 cells after 72 hrs by colorimetric assay; type: functional, cell-based; settings: Homo sapiens, SK-BR-3, 72 h; read-out: IC50; method in brief: as §2
SK-BR-3 [3] = assay: Cell cycle arrest in human SKBR3 cells by accumulation of cells at G2/M phase at 50 uM after 48 hrs by propidium iodide-staining based flow cytometry (reference value: 16%); type: functional
SK-BR-3 [4] = assay: Cell cycle arrest in human SKBR3 cells by accumulation of cells at G1 phase at 100 uM after 48 hrs by propidium iodide-staining based flow cytometry (reference value: 54%); type: functional
SK-BR-3 [5] = assay: Cell cycle arrest in human SKBR3 cells by accumulation of cells at S phase at 100 uM after 48 hrs by propidium iodide-staining based flow cytometry (reference value: 30%); type: functional
SK-BR-3 [6] = assay: Decrease in CDC25 mRNA level in human SKBR3 cells at 50 uM after 12 hrs by TLDA; type: functional, cell-based
Method in brief: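 SKBR3 or MCF7 cells, 2×10⁵/well, treated with 50 µM for 12 h. Total RNA was column-purified and reverse-transcribed with random hexamers, then assayed on TaqMan low-density arrays. Expression was normalised to RPLP0, with fold change versus DMSO-vehicle cells calculated as 2^-ΔΔCT. Q-PCR run in duplicate per gene.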

SK-BR-3 [7] = assay: Decrease in cyclinE1 mRNA level in human SKBR3 cells at 50 uM after 12 hrs by TLDA; type: functional, cell-based
Method in brief: (§3)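 SKBR3 and MCF7 cells seeded at 2 × 10⁵ per well, treated 12 h with 50 µM compound (DMSO stock); total RNA extracted, cDNA made with random hexamers, gene expression profiled by TaqMan low-density arrays (qPCR, duplicate per gene). Normalised to RPLP0; fold change versus DMSO vehicle-treated cells, calculated as 2^-ΔΔCT.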

SK-BR-3 [8] = assay: Decrease in hTERT mRNA level in human SKBR3 cells at 50 uM after 12 hrs by TLDA; type: functional, cell-based; method in brief: as §3
[9] = Cytotoxicity in human multiple myeloma cells assessed as viable cells at 50 uM after 24 hrs by annexin V/propidium iodide staining based flow cytometry (reference value: 48.2%); type: functional; settings: Multiple myeloma cell, read-out: Activity
[10] = Cytotoxicity in human multiple myeloma cells assessed as early apoptotic cells at 100 uM after 24 hrs by annexin V/propidium iodide staining based flow cytometry (reference value: 0.1%); type: functional, Multiple myeloma cell
[11] = Cytotoxicity in human multiple myeloma cells assessed as late apoptotic/necrotic cells at 200 uM after 24 hrs by annexin V/propidium iodide staining based flow cytometry (reference value: 9.1%); type: functional, Multiple myeloma cell
[12] = Cytotoxicity in human multiple myeloma cells assessed as pre-necrotic cells at 50 uM after 24 hrs by annexin V/propidium iodide staining based flow cytometry (reference value: 42.1%); type: functional, Multiple myeloma cell
[13] = Cytotoxicity in human B-CLL assessed as viable cells at 200 uM after 24 hrs by annexin V/propidium iodide staining based flow cytometry (reference value: 65.8 to 78%); type: functional; settings: read-out: Activity
[14] = Cytotoxicity in human B-CLL assessed as early apoptotic cells at 50 uM after 24 hrs by annexin V/propidium iodide staining based flow cytometry (reference value: 3.6 to 20.2%); type: functional
[15] = Cytotoxicity in human B-CLL assessed as early apoptotic cells at 200 uM after 24 hrs by annexin V/propidium iodide staining based flow cytometry (reference value: 3.6 to 20.2%); type: functional
[16] = Cytotoxicity in human B-CLL assessed as late apoptotic/necrotic cells at 100 uM after 24 hrs by annexin V/propidium iodide staining based flow cytometry (reference value: 10 to 14.7%); type: functional
[17] = target: T1, Beta-galactosidase (Aspergillus oryzae) (UniProt Q2U7N3); assay: Inhibition of beta-galactosidase from Aspergillus oryzae at 1 mM at pH 4; method in brief: as §1
T1 sequence (whole entry): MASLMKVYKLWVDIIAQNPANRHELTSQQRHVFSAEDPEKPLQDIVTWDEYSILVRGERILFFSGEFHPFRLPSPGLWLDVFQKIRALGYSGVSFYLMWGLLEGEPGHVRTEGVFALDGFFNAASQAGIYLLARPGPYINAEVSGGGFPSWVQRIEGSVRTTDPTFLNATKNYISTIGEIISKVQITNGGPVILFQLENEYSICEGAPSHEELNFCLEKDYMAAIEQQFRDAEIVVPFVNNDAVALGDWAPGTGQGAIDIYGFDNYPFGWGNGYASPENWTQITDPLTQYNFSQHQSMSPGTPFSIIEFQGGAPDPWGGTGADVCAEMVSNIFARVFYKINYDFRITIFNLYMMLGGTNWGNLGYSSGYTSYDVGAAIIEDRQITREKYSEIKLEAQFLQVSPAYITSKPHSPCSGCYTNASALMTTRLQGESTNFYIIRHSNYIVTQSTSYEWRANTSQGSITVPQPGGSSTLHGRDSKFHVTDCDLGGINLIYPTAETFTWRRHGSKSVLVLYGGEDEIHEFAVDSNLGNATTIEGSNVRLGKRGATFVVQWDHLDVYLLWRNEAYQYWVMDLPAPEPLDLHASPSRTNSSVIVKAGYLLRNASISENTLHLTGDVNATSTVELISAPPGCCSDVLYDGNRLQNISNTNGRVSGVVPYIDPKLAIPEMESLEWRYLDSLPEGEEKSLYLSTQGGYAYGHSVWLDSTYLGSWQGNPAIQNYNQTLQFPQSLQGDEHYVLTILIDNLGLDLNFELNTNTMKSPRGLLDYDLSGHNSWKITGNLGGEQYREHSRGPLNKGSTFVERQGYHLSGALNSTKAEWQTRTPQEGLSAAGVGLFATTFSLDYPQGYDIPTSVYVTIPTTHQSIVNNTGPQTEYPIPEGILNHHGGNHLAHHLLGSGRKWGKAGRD

Saccharomyces cerevisiae = assay: Inhibition of alpha-glucosidase from yeast at 1 mM at pH 7; method in brief: as §1

inhibition (Prunus dulcis): 50% | inhibition (Aspergillus niger): 52% | inhibition [17]: < 10% | inhibition (Saccharomyces cerevisiae): < 10%
Compound: OC[C@H](NC[C@H]1NC[C@H](O)[C@@H]1O)c1ccc(-c2ccc(C(F)(F)F)cc2)cc1
IC50 (Jurkat): 75 µM | IC50 [1]: 80 µM | IC50 (PC-3): 132 µM | IC50 (MDA-MB-231): 66 µM | IC50 (SK-BR-3 [2]): 48 µM | Activity (SK-BR-3 [3]): 13% | Activity (SK-BR-3 [4]): 48% | Activity (SK-BR-3 [5]): 9% | Activity (SK-BR-3 [6]): Active | Activity (SK-BR-3 [7]): Active | Activity (SK-BR-3 [8]): Active | viability at 50 µM [9]: 42.8% | Activity [10]: 2.6% | Activity [11]: 75.4% | Activity [12]: 17% | viability at 200 µM [13]: 1.6% | Activity [14]: 11.3% | Activity [15]: 1% | Activity [16]: 11.1%
